Legend:
[1] = tested on: OATP1B3; settings: cited from earlier work
[2] = Treatment-emergent adverse events, MAD period and b.i.d. cohort; type: in vivo, human
How it was run: (§1)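 Double-blind, placebo-controlled study in healthy men and nonchildbearing women aged 18–55 y. The SAD period gave one fasted oral dose; the MAD period gave fed dosing q.d. for 10 days, plus a separate b.i.d. cohort. TEAEs, serious AEs and discontinuation AEs were monitored ≥28 days after the last dose. Vital signs, physical exam, 12-lead ECG, hematology, clinical chemistry and urinalysis were also recorded. Data summarized descriptively.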

[3] = tested on: sodium/Na+ taurocholate co‐transporting polypeptide; settings: cited from earlier work
[4] = Clinical laboratory parameters, vital signs, ECG and overall safety; type: in vivo, human
How it was run: as §1

[5] = MAD Japanese cohort 400 mg q.d. (n = 5)
[6] = b.i.d. cohort 200 mg b.i.d. (n = 7)

Compound: Cn1cc(-c2cn3nccc3c(-c3cnn([C@]4(CC#N)C[C@@H](C#N)C4)c3)n2)cn1 [PF‐06826647]
- inhibition of transporter protein OATP1B3 [1]: minimal inhibition
- AEs ([2]; MAD 30 mg q.d. (n = 6)): 2 n
- AEs leading to permanent discontinuation of study drug ([2]; MAD 30 mg q.d. (n = 6)): 0 n
- AEs leading to study drug dose reduction or interruption ([2]; MAD 30 mg q.d. (n = 6)): 0 n
- Participants with AE ([2]; MAD 30 mg q.d. (n = 6)): 2 (33.3) n (%)
- Participants with TEAEs: Alanine aminotransferase increased ([2]; MAD 30 mg q.d. (n = 6)): 0 n (%)
- Participants with TEAEs: Blood creatinine increased ([2]; MAD 30 mg q.d. (n = 6)): 0 n (%)
- Participants with TEAEs: Constipation ([2]; MAD 30 mg q.d. (n = 6)): 1 (16.7) n (%)
- Participants with TEAEs: Dysuria ([2]; MAD 30 mg q.d. (n = 6)): 0 n (%)
- Participants with TEAEs: Gastrointestinal disorders (SOC) ([2]; MAD 30 mg q.d. (n = 6)): 2 (33.3) n (%)
- Participants with TEAEs: Headache ([2]; MAD 30 mg q.d. (n = 6)): 0 n (%)
- Participants with TEAEs: Investigations (SOC) ([2]; MAD 30 mg q.d. (n = 6)): 0 n (%)
- Participants with TEAEs: Nausea ([2]; MAD 30 mg q.d. (n = 6)): 1 (16.7) n (%)
- Participants with TEAEs: Nervous system disorders (SOC) ([2]; MAD 30 mg q.d. (n = 6)): 0 n (%)
- Participants with TEAEs: Renal and urinary disorders (SOC) ([2]; MAD 30 mg q.d. (n = 6)): 0 n (%)
- SAEs ([2]; MAD 30 mg q.d. (n = 6)): 0 n
- Severe AEs ([2]; MAD 30 mg q.d. (n = 6)): 0 n
- AEs ([2]; MAD 100 mg q.d. (n = 6)): 1 n
- AEs leading to permanent discontinuation of study drug ([2]; MAD 100 mg q.d. (n = 6)): 0 n
- AEs leading to study drug dose reduction or interruption ([2]; MAD 100 mg q.d. (n = 6)): 0 n
- Participants with AE ([2]; MAD 100 mg q.d. (n = 6)): 1 (16.7) n (%)
- Participants with TEAEs: Alanine aminotransferase increased ([2]; MAD 100 mg q.d. (n = 6)): 0 n (%)
- Participants with TEAEs: Blood creatinine increased ([2]; MAD 100 mg q.d. (n = 6)): 1 (16.7) n (%)
- Participants with TEAEs: Constipation ([2]; MAD 100 mg q.d. (n = 6)): 0 n (%)
- Participants with TEAEs: Dysuria ([2]; MAD 100 mg q.d. (n = 6)): 0 n (%)
- Participants with TEAEs: Gastrointestinal disorders (SOC) ([2]; MAD 100 mg q.d. (n = 6)): 0 n (%)
- Participants with TEAEs: Headache ([2]; MAD 100 mg q.d. (n = 6)): 0 n (%)
- Participants with TEAEs: Investigations (SOC) ([2]; MAD 100 mg q.d. (n = 6)): 1 (16.7) n (%)
- Participants with TEAEs: Nausea ([2]; MAD 100 mg q.d. (n = 6)): 0 n (%)
- Participants with TEAEs: Nervous system disorders (SOC) ([2]; MAD 100 mg q.d. (n = 6)): 0 n (%)
- Participants with TEAEs: Renal and urinary disorders (SOC) ([2]; MAD 100 mg q.d. (n = 6)): 0 n (%)
- SAEs ([2]; MAD 100 mg q.d. (n = 6)): 0 n
- Severe AEs ([2]; MAD 100 mg q.d. (n = 6)): 0 n
- AEs ([2]; MAD 400 mg q.d. (n = 6)): 1 n
- AEs leading to permanent discontinuation of study drug ([2]; MAD 400 mg q.d. (n = 6)): 0 n
- AEs leading to study drug dose reduction or interruption ([2]; MAD 400 mg q.d. (n = 6)): 0 n
- Participants with AE ([2]; MAD 400 mg q.d. (n = 6)): 1 (16.7) n (%)
- Participants with TEAEs: Alanine aminotransferase increased ([2]; MAD 400 mg q.d. (n = 6)): 0 n (%)
- Participants with TEAEs: Blood creatinine increased ([2]; MAD 400 mg q.d. (n = 6)): 1 (16.7) n (%)
- Participants with TEAEs: Constipation ([2]; MAD 400 mg q.d. (n = 6)): 0 n (%)
- Participants with TEAEs: Dysuria ([2]; MAD 400 mg q.d. (n = 6)): 0 n (%)
- Participants with TEAEs: Gastrointestinal disorders (SOC) ([2]; MAD 400 mg q.d. (n = 6)): 0 n (%)
- Participants with TEAEs: Headache ([2]; MAD 400 mg q.d. (n = 6)): 0 n (%)
- Participants with TEAEs: Investigations (SOC) ([2]; MAD 400 mg q.d. (n = 6)): 1 (16.7) n (%)
- Participants with TEAEs: Nausea ([2]; MAD 400 mg q.d. (n = 6)): 0 n (%)
- Participants with TEAEs: Nervous system disorders (SOC) ([2]; MAD 400 mg q.d. (n = 6)): 0 n (%)
- Participants with TEAEs: Renal and urinary disorders (SOC) ([2]; MAD 400 mg q.d. (n = 6)): 0 n (%)
- SAEs ([2]; MAD 400 mg q.d. (n = 6)): 0 n
- Severe AEs ([2]; MAD 400 mg q.d. (n = 6)): 0 n
- AEs ([2]; MAD 1,200 mg q.d. (n = 5)): 1 n
- AEs leading to permanent discontinuation of study drug ([2]; MAD 1,200 mg q.d. (n = 5)): 0 n
- AEs leading to study drug dose reduction or interruption ([2]; MAD 1,200 mg q.d. (n = 5)): 0 n
- Participants with AE ([2]; MAD 1,200 mg q.d. (n = 5)): 1 (20.0) n (%)
- Participants with TEAEs: Alanine aminotransferase increased ([2]; MAD 1,200 mg q.d. (n = 5)): 0 n (%)
- Participants with TEAEs: Blood creatinine increased ([2]; MAD 1,200 mg q.d. (n = 5)): 1 (20.0) n (%)
- Participants with TEAEs: Constipation ([2]; MAD 1,200 mg q.d. (n = 5)): 0 n (%)
- Participants with TEAEs: Dysuria ([2]; MAD 1,200 mg q.d. (n = 5)): 0 n (%)
- Participants with TEAEs: Headache ([2]; MAD 1,200 mg q.d. (n = 5)): 0 n (%)
- Participants with TEAEs: Investigations (SOC) ([2]; MAD 1,200 mg q.d. (n = 5)): 1 (20.0) n (%)
- Participants with TEAEs: Nausea ([2]; MAD 1,200 mg q.d. (n = 5)): 0 n (%)
- Participants with TEAEs: Nervous system disorders (SOC) ([2]; MAD 1,200 mg q.d. (n = 5)): 0 n (%)
- Participants with TEAEs: Renal and urinary disorders (SOC) ([2]; MAD 1,200 mg q.d. (n = 5)): 0 n (%)
- SAEs ([2]; MAD 1,200 mg q.d. (n = 5)): 0 n
- Severe AEs ([2]; MAD 1,200 mg q.d. (n = 5)): 0 n
- AEs [2, 5]: 2 n
- AEs leading to permanent discontinuation of study drug [2, 5]: 0 n
- AEs leading to study drug dose reduction or interruption [2, 5]: 0 n
- Participants with AE [2, 5]: 1 (20.0) n (%)
- Participants with TEAEs: Alanine aminotransferase increased [2, 5]: 1 (20.0) n (%)
- Participants with TEAEs: Blood creatinine increased [2, 5]: 0 n (%)
- Participants with TEAEs: Constipation [2, 5]: 0 n (%)
- Participants with TEAEs: Dysuria [2, 5]: 0 n (%)
- Participants with TEAEs: Gastrointestinal disorders (SOC) [2, 5]: 0 n (%)
- Participants with TEAEs: Headache [2, 5]: 1 (20.0) n (%)
- Participants with TEAEs: Investigations (SOC) [2, 5]: 1 (20.0) n (%)
- Participants with TEAEs: Nausea [2, 5]: 0 n (%)
- Participants with TEAEs: Nervous system disorders (SOC) [2, 5]: 1 (20.0) n (%)
- Participants with TEAEs: Renal and urinary disorders (SOC) [2, 5]: 0 n (%)
- SAEs [2, 5]: 0 n
- Severe AEs [2, 5]: 0 n
- AEs [2, 6]: 3 n
- AEs leading to permanent discontinuation of study drug [2, 6]: 0 n
- AEs leading to study drug dose reduction or interruption [2, 6]: 0 n
- Participants with AE [2, 6]: 3 (42.9) n (%)
- Participants with TEAEs: Alanine aminotransferase increased [2, 6]: 0 n (%)
- Participants with TEAEs: Blood creatinine increased [2, 6]: 3 (42.9) n (%)
- Participants with TEAEs: Constipation [2, 6]: 0 n (%)
- Participants with TEAEs: Dysuria [2, 6]: 0 n (%)
- Participants with TEAEs: Gastrointestinal disorders (SOC) [2, 6]: 0 n (%)
- Participants with TEAEs: Headache [2, 6]: 0 n (%)
- Participants with TEAEs: Investigations (SOC) [2, 6]: 3 (42.9) n (%)
- Participants with TEAEs: Nausea [2, 6]: 0 n (%)
- Participants with TEAEs: Nervous system disorders (SOC) [2, 6]: 0 n (%)
- Participants with TEAEs: Renal and urinary disorders (SOC) [2, 6]: 0 n (%)
- SAEs [2, 6]: 0 n
- Severe AEs [2, 6]: 0 n
- inhibition of sodium/Na+ taurocholate co‐transporting polypeptide [3]: minimal inhibition
- increase in median platelet count from baseline ([4]; SAD 1,600 mg (placebo: 6% decrease)): 28%
- changes in lipid parameters (LDL, HDL, total cholesterol) ([4]; SAD and MAD treatment groups): small, and similar to those observed in the placebo group
- intensity of TEAEs ([4]; all TEAEs): mild in intensity
- lymphocyte counts ([4]; assessment period): No clinically meaningful changes
- neutrophil counts ([4]; assessment period): No clinically meaningful changes
- events of acne or aphthous ulcers ([4]; either treatment period): No events of acne or aphthous ulcers were reported
- serum cystatin C, serum creatinine‐based and cystatin C‐based eGFR ([4]; human, in vivo): No clinically meaningful changes
- vital signs, ECG parameters, physical examination ([4]; human, in vivo): No clinically significant findings
- platelet counts ([4]; participants receiving PF‐06826647): remained within the normal range
- tolerability ([4]; single ≤ 1,600 mg, multiple ≤ 1,200 mg q.d., 200 mg b.i.d., 10‐day dosing): well‐tolerated
- serum creatinine increase from baseline ([4]; some participants, isolated timepoints): up to 0.3 mg/dL
- participants with gastrointestinal AEs ([4]; whole study, three participants): 4%

— PMC7993274 (Clinical and Translational Science, 2020)
